Experimental findings from ChEMBL document CHEMBL4028818, “Tricyclic 4,4-dimethyl-3,4-dihydrochromeno[3,4-d]imidazole derivatives as microsomal prostaglandin E2 synthase-1 (mPGES-1) inhibitors: SAR and in vivo efficacy in hyperalgesia pain model” (Bioorg Med Chem Lett, 2017) are described below.

Bounds are passed on as bounds.

The target of series [1] is T1, Prostaglandin E synthase (Homo sapiens, UniProt O14684).
T1 sequence (O14684 whole entry): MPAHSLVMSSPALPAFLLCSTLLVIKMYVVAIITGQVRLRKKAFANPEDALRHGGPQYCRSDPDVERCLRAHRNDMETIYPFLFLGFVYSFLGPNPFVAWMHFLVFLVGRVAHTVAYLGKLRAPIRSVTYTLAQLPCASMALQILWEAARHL
Briefly: Inhibition of mPGES-1 in human A549 cells assessed as decrease in IL1beta induced PGE2 release preincubated for 30 mins followed by IL-1beta addition after 16 to 20 hrs by HTRF method. It counts as cell-based. For orientation: Time-resolved FRET reads energy transfer from a long-lived donor to a nearby acceptor.

Series [2] addresses CYP2C19 (Homo sapiens, UniProt P33261). The experiment in a line: Inhibition of CYP2C19 in human liver microsomes at 10 uM measured after 40 mins in presence of NADPH by LC/MS/MS analysis relative to control. It counts as ADME. The method, boiled down: (§1)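 CYP isoforms 1A2, 2D6, 3A4, 2C9 and 2C19 were tested at 1 and 10 µM. Results are % inhibition compared with a no-inhibitor control, run in triplicate.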
Background: Liver microsomes are vesicles of endoplasmic reticulum, rich in cytochrome P450 enzymes.

Series [3] is described as follows: Metabolic stability in human liver microsomes assessed as parent compound remaining at 1 uM after 60 mins in presence of NADPH by LC/MS/MS analysis. It counts as ADME, microsome. The settings on record: read-out: Stability. The method, boiled down: (§2)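 Compound at 1.0 µM was incubated with liver microsomes (1.0 mg/mL protein) at 37 °C for 60 min. Samples were analysed by LC/MS/MS as % parent remaining. Run in triplicate.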

Series [4] is described as follows: Metabolic stability in rat liver microsomes assessed as parent compound remaining at 1 uM after 60 mins in presence of NADPH by LC/MS/MS analysis. To be noted: read-out: Stability. It counts as ADME, microsome. In outline:
as §2

The target in series [5] is T2, Prostaglandin G/H synthase 2 (Homo sapiens, UniProt P35354).
T2 sequence (P35354 whole entry): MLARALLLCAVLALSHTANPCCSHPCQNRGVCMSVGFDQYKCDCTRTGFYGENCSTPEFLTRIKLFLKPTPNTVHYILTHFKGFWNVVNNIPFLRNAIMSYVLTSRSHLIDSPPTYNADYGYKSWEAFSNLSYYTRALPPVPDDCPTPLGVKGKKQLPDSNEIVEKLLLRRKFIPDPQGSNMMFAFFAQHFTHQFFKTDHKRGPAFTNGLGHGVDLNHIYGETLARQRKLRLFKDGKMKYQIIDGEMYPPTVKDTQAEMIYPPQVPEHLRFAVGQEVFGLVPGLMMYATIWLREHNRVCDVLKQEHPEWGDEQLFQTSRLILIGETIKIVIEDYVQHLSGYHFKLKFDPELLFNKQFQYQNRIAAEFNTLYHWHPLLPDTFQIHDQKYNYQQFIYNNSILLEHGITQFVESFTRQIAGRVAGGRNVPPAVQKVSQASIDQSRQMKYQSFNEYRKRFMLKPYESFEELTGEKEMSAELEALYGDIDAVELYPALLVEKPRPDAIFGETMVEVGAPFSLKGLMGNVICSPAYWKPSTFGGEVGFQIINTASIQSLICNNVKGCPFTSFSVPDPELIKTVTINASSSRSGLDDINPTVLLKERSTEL
Briefly: Inhibition of recombinant human N-terminal His-tagged COX2 expressed in baculovirus infected Sf21 insect cells assessed as decrease in PGE2 release using arachidonic acid as substrate preincubated for 15 mins followed by arachidonic acid addition measured after 5 mins.

Series [6] is described as follows: AUC (0 to 24 hrs) in Sprague-Dawley rat at 10 mg/kg, po. It counts as ADME, organism-based. Details: dose 10 mg/kg, time < 24 hr, route oral. The settings on record: in vivo. In outline: (§3)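 Male Sprague-Dawley rats were dosed orally as a 0.5% methylcellulose suspension. Cmax, AUC0-24, Tmax, T1/2 and %F were determined. Values are mean ± SD, n = 3.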
In series [7] the target is T1, Prostaglandin E synthase. The experiment in a line: Inhibition of recombinant human mPGES-1 expressed in CHO cells assessed as reduction in PGE2 formation using PGH2 a substrate preincubated for 10 mins followed by substrate addition measured after 1 min. In kind it is cell-based. The method, boiled down: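 mPGES-1 enzyme inhibition. % inhibition values are means of two experiments in duplicate. IC50 values were derived from graphs of at least two experiments in duplicate.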

In series [8] the target is T3, Cytochrome P450 1A2 (Homo sapiens, UniProt P05177).
T3 sequence (P05177 whole entry): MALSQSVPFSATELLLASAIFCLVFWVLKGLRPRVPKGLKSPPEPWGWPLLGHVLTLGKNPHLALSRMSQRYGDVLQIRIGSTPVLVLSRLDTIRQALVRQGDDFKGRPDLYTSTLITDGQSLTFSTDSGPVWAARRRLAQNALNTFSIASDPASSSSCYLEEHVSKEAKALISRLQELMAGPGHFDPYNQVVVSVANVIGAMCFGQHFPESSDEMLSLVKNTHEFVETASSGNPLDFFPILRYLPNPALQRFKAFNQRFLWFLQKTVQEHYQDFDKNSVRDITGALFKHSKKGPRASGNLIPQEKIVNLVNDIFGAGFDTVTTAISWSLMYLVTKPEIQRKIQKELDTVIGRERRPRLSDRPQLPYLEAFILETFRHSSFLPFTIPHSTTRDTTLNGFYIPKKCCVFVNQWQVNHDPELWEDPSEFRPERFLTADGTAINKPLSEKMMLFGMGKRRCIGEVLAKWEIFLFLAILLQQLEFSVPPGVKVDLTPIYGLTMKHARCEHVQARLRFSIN
Briefly: Inhibition of CYP1A2 in human liver microsomes at 1 uM measured after 20 mins in presence of NADPH by LC/MS/MS analysis. In kind it is ADME. In outline:
as §1

The nature of series [9]: Apparent volume of distribution in Sprague-Dawley rat at 5 mg/kg, iv administered as single bolus dose. In kind it is ADME, organism-based. The settings on record: in vivo, read-out: Vz. In outline: (§4)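 Male Sprague-Dawley rats were dosed i.v. in a vehicle of 20% NMP + 20% ethanol + 60% PEG 200. T1/2, CL and Vz were derived. Values are mean ± SD, n = 3.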
The nature of series [10]: Protein binding in human plasma at 10 uM after 5 to 10 mins by LC-MS/SM analsysis. In kind it is ADME, cell-free. To be noted: read-out: PPB. The method, boiled down:
(§5)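 Plasma protein binding was measured by equilibrium dialysis at 10 µM compound.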

A short description of series [11]: Half life in Sprague-Dawley rat at 5 mg/kg, iv administered as single bolus dose. In kind it is ADME, organism-based. To be noted: in vivo. The method, boiled down: as §4
Series [12] can be described thus: Protein binding in Guinea pig plasma at 10 uM after 5 to 10 mins by LC-MS/SM analysis. In kind it is ADME, cell-free, Cavia porcellus. To be noted: read-out: PPB. In outline:
as §5

For series [13], the target named is Cytochrome P450 2C19 (Homo sapiens, UniProt P33261). The experiment in a line: Inhibition of CYP2C19 in human liver microsomes at 1 uM measured after 40 mins in presence of NADPH by LC/MS/MS analysis. It counts as ADME. In outline: as §1
Cytochrome P450 2C19, sequence (P33261 whole entry): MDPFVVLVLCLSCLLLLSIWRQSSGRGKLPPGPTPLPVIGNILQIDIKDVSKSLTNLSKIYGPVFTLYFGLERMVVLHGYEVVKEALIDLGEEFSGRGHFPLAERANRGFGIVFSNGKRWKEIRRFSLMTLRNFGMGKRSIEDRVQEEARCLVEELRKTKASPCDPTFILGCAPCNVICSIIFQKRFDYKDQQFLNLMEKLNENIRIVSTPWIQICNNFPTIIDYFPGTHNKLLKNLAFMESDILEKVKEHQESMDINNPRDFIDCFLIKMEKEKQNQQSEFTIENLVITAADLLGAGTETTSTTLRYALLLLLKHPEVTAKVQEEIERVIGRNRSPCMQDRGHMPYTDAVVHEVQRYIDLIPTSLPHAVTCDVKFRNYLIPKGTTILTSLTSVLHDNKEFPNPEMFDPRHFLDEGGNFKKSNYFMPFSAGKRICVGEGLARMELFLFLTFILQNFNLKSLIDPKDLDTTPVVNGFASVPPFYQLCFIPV
Series [14] has as its target Cytochrome P450 3A4 (Homo sapiens, UniProt P08684). Briefly: Inhibition of CYP3A4 in human liver microsomes at 1 uM measured after 20 mins in presence of NADPH by LC/MS/MS analysis. In kind it is ADME. The method, boiled down: as §1
Series [15] deals with Cytochrome P450 2D6 (Homo sapiens, UniProt P10635). Briefly: Inhibition of CYP2D6 in human liver microsomes at 1 uM measured after 20 mins in presence of NADPH by LC/MS/MS analysis. In kind it is ADME. The method, boiled down: as §1
Cytochrome P450 2D6, sequence (P10635 whole entry): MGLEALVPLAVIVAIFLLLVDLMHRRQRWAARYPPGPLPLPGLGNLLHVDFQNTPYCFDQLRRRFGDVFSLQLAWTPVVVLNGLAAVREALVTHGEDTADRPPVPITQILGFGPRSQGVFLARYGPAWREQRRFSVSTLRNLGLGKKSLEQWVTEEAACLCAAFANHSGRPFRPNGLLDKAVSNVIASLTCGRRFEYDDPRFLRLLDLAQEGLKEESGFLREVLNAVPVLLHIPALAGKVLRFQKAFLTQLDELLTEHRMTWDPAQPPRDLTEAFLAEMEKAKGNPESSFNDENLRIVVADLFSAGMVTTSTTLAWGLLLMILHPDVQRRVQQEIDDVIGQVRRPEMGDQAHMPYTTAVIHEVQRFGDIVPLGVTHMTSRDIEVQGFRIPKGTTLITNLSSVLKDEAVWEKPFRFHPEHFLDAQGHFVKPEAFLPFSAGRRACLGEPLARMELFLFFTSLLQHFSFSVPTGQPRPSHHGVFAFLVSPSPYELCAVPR
The target of series [16] is Cytochrome P450 2C9 (Homo sapiens, UniProt P11712). Briefly: Inhibition of CYP2C9 in human liver microsomes at 1 uM measured after 20 mins in presence of NADPH by LC/MS/MS analysis. In kind it is ADME. In outline:
as §1

Series [17] can be described thus: Clearance in Sprague-Dawley rat at 5 mg/kg, iv administered as single bolus dose. It counts as ADME, organism-based. The settings on record: in vivo. In outline:
as §4

Series [18] is described as follows: Oral bioavailability in Sprague-Dawley rat at 10 mg/kg. It counts as ADME, organism-based. The settings on record: in vivo. The method, boiled down:
as §3

Cytochrome P450 2C9, sequence (P11712 whole entry): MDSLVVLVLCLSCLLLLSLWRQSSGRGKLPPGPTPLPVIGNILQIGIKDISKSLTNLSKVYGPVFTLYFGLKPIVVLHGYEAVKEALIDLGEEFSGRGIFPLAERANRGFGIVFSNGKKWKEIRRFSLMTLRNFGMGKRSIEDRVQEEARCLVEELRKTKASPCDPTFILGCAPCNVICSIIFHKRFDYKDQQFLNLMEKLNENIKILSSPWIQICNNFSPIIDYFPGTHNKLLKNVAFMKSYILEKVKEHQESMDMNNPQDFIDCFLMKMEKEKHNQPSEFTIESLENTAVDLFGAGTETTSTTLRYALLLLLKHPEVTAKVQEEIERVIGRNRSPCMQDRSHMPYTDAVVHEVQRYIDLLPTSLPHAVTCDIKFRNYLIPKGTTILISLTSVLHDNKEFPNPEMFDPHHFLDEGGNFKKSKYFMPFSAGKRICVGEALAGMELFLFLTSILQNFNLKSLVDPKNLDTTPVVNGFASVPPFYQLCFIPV
CYP2C19, sequence (P33261 whole entry, canonical isoform): as the sequence (P33261 whole entry) above
Cytochrome P450 3A4, sequence (P08684 whole entry): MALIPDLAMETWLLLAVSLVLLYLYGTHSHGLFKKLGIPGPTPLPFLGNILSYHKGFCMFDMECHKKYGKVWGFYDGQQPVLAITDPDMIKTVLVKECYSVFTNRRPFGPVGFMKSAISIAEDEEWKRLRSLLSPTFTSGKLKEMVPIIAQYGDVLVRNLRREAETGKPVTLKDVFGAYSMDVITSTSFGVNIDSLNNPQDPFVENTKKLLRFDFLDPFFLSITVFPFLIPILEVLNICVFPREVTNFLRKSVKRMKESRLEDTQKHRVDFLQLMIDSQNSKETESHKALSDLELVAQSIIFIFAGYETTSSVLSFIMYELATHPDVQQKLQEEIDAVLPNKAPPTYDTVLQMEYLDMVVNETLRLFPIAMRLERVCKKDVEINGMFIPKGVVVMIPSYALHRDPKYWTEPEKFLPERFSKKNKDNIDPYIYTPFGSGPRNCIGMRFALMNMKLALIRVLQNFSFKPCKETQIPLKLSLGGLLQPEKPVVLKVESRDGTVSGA

In general, IC50 refers to the concentration that gives 50% inhibition. What is called inhibition is the share of the control response that was lost under treatment. In general, AUC(0-t) refers to exposure summed from dosing to a finite time, without extrapolation to infinity. Read a high AUC(0-t) as more exposure. The term half-life denotes the time needed for the level to fall by half in the phase considered. A higher half-life goes with slow loss. In general, clearance refers to the rate of elimination divided by the concentration. As usually defined, the bioavailability is the share of a dose that reaches the circulation, judged against a reference dose that is usually intravenous. `CC1(C)Oc2cc(C#Cc3cc(Cl)ccc3F)ccc2-c2[nH]c(-c3c(F)cccc3Cl)nc21`: the figures for the IC50 in [1], in series [5] and in series [7] were 839 nM, 9880 nM and 36.3 nM, respectively. For the same compound, the inhibition at 40 min, 10 µM in [2] fell in the range of 17 to 26%. In addition, the remaining at 1 h, 1 µM came out at 76% in series [3] and 44% in [4]. In series [6], this compound showed an exposure AUC(0-t) at 24 h of 12400 ng·h/mL. Further, the “inhibition (INH)” value in [8], in [13], in series [14], in [15] and in series [16] was “Not Active” throughout. For the same compound, in series [9], the Vd is 5.3 L/kg. Further, the fraction unbound at 10 µM in series [10] is under 0.045; in series [12] it was under 0.005. Besides, in [11], the half-life was 5.5 h. In series [17], this compound returned a clearance of 11.1 mL/min/kg. Also, the bioavailability in series [18] amounted to 85%.
As to `CC1(C)Oc2cc(-c3cccc(OC(F)(F)F)c3)ccc2-c2[nH]c(-c3c(F)cccc3Cl)nc21`, the IC50 was 840 nM in series [1], over 10000 nM in series [5] and 56.9 nM in series [7]. The inhibition at 40 min, 10 µM in [2] turned out to be 27.2%. In addition, the remaining at 1 h, 1 µM was 84% in [3] and 83% in [4]. The AUC(0-t) at 24 h in series [6] was 12600 ng·h/mL. Moreover, the “inhibition (INH)” value in series [8], in [13], in [14], in series [15] and in [16] was “Not Active” in each case. Besides, in series [9], the Vd is 3.11 L/kg. In addition, the fraction unbound at 10 µM in series [10] and in series [12] was under 0.005 each time. The compound also showed a half-life in [11] of 9.87 h. The same compound gave a clearance in series [17] of 3.63 mL/min/kg. For the same compound, in series [18], the bioavailability came to 33%.
